Measured values published in the EternaBench riboswitch data.

Columns and labels:
[1] = tested on: MS2 coat protein; test: apparent Kd, MS2 coat protein; higher = weaker binding; RNA-MaP array; theophylline 2 mM where present
Method in brief: (§1)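 Green signal was scaled to red-channel RNA signal and control-cluster median Fmax, and the apparent Kd was taken as the median of filtered per-cluster binding-curve fits. The binding series used SNAP-549-labelled MS2 coat protein from 0.7 or 1.5 nM, doubling to 3 µM, on designs transcribed by stalled E. coli RNA polymerase on Illumina sequencing-chip clusters. Each series ran without and then with constant ligand in 100 mM Tris-HCl pH 7.5, 80 mM KCl, 4 mM MgCl2, BSA, DTT, yeast tRNA and Tween-20.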

[2] = tested on: MS2 coat protein; test: apparent Kd, MS2 coat protein; higher = weaker binding; RNA-MaP array; tryptophan 2.4 mM where present; details: designed as: OFF switch for tryptophan
Method in brief: as §1

[3] = designed as: OFF switch for theophylline, no ligand
[4] = ligand present: theophylline, designed as: OFF switch for theophylline
[5] = designed as: ON switch for theophylline, no ligand
[6] = ligand present: theophylline, designed as: ON switch for theophylline

| Sequence | apparent Kd [1, 3] [µM] | apparent Kd [1, 4] [µM] | apparent Kd [1, 5] [µM] | apparent Kd [1, 6] [µM] | other results |
| --- | --- | --- | --- | --- | --- |
| AAAUAAAUAACUGAUACCAGUGUACUGACAUGAGGAUCACCCAUGUUGGGUUUGGUUGUACACCCUUGGCAGCAGAAAUAUAAAA | 0.0159 | 0.0298 |  |  |  |
| AACAUGGGAUUAAAAUAAAUAAUAACUGAUACCAGACUAUAUAAUGUCCCUUGGCAGCAGAUACAUGAGGAUCACCCAUGUAUUA | 0.0129 | 0.0238 |  |  |  |
| AACCGAGGCUAUCCUCUAAGACUAUGUGAUACCAGAAUAAUUUUAUUCCCUUGGCAGCAUGACAUGAGGAUCACCCAUGUCUCUU |  |  | 0.0278 | 0.0323 |  |
| AACUAAUCACAUGAGGAUCACCCAUGUGAUACCAGCUAAUCCCAAAGCCCUUGGCAGCACCUUUGGGUCCCGGUGUGUUUGAACA | 0.0096 | 0.022 |  |  |  |
| AAUAACAUGAGGAUCACCCAUGUAAAAGAUACCAGAGUGAUGAUCCUCCCUUGGCAGCUUAAUAACGCUAUCGGAAACGAUAGCG |  |  | 0.0692 | 0.105 |  |
| AAUAACAUGAGGAUCACCCAUGUAAAAGAUACCAGAUGCAUGAUGAUCCCUUGGCAGCUUAACGCUGAUUGGAAACAAUCAGCGA |  |  | 0.039 | 0.0376 |  |
| AAUGCUGCCAAGGAUUCCUCAUGAGCAGAUACCAGCUAGGAAACUAGCCCUUGGCAGCUGCAACAUGAGGAUCACCCAUGUAAUA | 0.0385 | 0.0263 |  |  |  |
| ACAACAUGAGGCGAUACCAGAGGCAACAUGAGGAUCACCCAUGUUCACCCAUGUGAUCACCUCCCUUGGCAGCGCACAUGAGGAU |  |  | 0.0124 | 0.03 |  |
| ACAUGAGGAUCACCCAUGUAGUGGCACGAUACCAGCUGAUCCCGUGGCCCUUGGCAGCGUCCGGUGUGGUCUGCCGGGAUGGAGC |  |  | 0.0237 | 0.0284 |  |
| ACAUGAGGAUCACCCAUGUGCAGAACGGAUACCAGCGUCCUGGUACGCCCUUGGCAGCCGGACAUGAGGAUCACCCAUGUGUGGA | 0.0931 | 0.406 |  |  |  |
| ACCCAUAAUUGGGCGGGUGGAUUGAGUGAUACCAGUCGUAUACAUGACCCUUGGCAGCACCGACAUGAGGAUCACCCAUGUGCCA |  |  | 0.0397 | 0.0998 |  |
| ACGAACGAUAGCGAUACCAGACGUACAUGAGGAUCACCCAUGUUUUGGGUAAGGUUAAUAGUCCCUUGGCAGCGCUUUAAGUUCG | 0.0596 | 0.469 |  |  |  |
| ACGAUACGACAUGAGGAUCACCCAUGUGAUACCAGCGUGGAAACACGCCCUUGGCAGCACAAAUACUCCAGAAACGUAUCGAAAA | 0.239 | 0.389 |  |  |  |
| ACGUCAUGGAGAACGUGACGACUUAUCGAUACCAGCGAUUGAGAGCGCCCUUGGCAGCGAACAUGAGGAUCACCCAUGUCAAGGG |  |  | 0.0297 | 0.0421 |  |
| AGACAUGAGGAUCACCCAUGUAGUACGGAUACCAGAUCCAGAUGCGUCCCUUGGCAGCUGUGGUACAGCGUUACAUCGCUCGUAG | 0.0176 | 0.0176 |  |  |  |
| AGACAUGAGGAUCACCCAUGUAGUAUGGAUACCAGAUCCAGAUUUAUCCCUUGGCAGCUGUGGUACAGCGUUGCAACGCUCCUAG | 0.0293 | 0.0289 |  |  |  |
| AGAUAACAUGGUUUAAUAAGUUAAACUGAUACCAGUGUAUAUAAUCACCCUUGGCAGCAGCAACAUGAGGAUCACCCAUGUAAUA |  |  | 0.0172 | 0.0219 |  |
| AGCCCUGUGCUAGAUACCAGCUACAUGAGGAUCACCCAUGUGCGUCAAGACUGACUGUGUAGCCCUUGGCAGCUACUCGCAUGUA | 0.0126 | 0.023 |  |  |  |
| AGCGACAUGCGUGAUACCAGCUACAUGAGGAUCACCCAUGUACGUCAGAAAUGACUGUGUAGCCCUUGGCAGCAUAGUGCAUGUC | 0.0326 | 0.0607 |  |  |  |
| AGCGCAGGUCCUGAUACCAGAGACAUGAGGAUCACCCAUGUCCGAUGGUCCUGCCUCAGGCUCCCUUGGCAGCAGGGCUUGUGCU | 0.0103 | 0.0204 |  |  |  |
| AGGAAACAACAUGAGGAUCACCCAUGUGAUACCAGUCAAAUAAAAGACCCUUGGCAGCACACAUGACAUGAGGAUCACCCAUGUA |  |  | 0.0319 | 0.077 |  |
| AGUAAUCUAUCAGAUACCAGACCCUCUUUAACAUGAGGAUCACCCAUGUCUAUGUUCUACGUCCCUUGGCAGCUGUAAAUGAUAA |  |  | 0.0459 | 0.0209 |  |
| AGUACUCGAACGGAUACCAGCCGGACAUGAGGAUCACCCAUGUCCUACCUCUGUUCGGUUGGCCCUUGGCAGCCGUUCGUGUACA |  |  | 0.0994 | 0.0933 |  |
| AUAAAUAUAACCGAUACCAGCCUUAUACAUGAGGAUCACCCAUGUUAUGCUUCCUUUCUUGGCCCUUGGCAGCGGAAAUGGGUAA |  |  | 0.0579 | 0.0264 |  |
| AUAAGUAAUGUCUCGUGUAUUAUUACAGAUACCAGACUAUCCUAUGUCCCUUGGCAGCUGGAUUACAUGAGGAUCACCCAUGUGG | 0.0436 | 0.035 |  |  |  |
| AUAAUGGGUAUCGGAUUAUCAUGGAAUGAUACCAGAUACUUAGAUAUCCCUUGGCAGCAUGAGGACAUGAGGAUCACCCAUGUAU | 0.0464 | 0.118 |  |  |  |
| AUAAUGGGUUUCGGACUAUCAUGGAAUGAUACCAGAUACUUAGAAAUCCCUUGGCAGCAUGAGGACAUGAGGAUCACCCAUGUAU | 0.0579 | 0.0615 |  |  |  |

| Sequence | apparent Kd [1, 3] [µM] | apparent Kd [1, 4] [µM] | apparent Kd [1, 5] [µM] | apparent Kd [1, 6] [µM] | other results |
| --- | --- | --- | --- | --- | --- |
| AUAUCAUAGAGUGAUACCAGACUACAUGAGGAUCACCCAUGUGACAUUUAAAUAUCAUUUGUCCCUUGGCAGCACAUUAAGUACA | 0.0673 | 0.0654 |  |  |  |
| AUCCUUAAUAGGGUAAAUGGAUAAAGUGAUACCAGUCAAAUACAAGACCCUUGGCAGCACAAGGACAUGAGGAUCACCCAUGUCA |  |  | 0.0205 | 0.0147 |  |
| AUCGUACCUGAUGAUACCAGCAAGUGAUCAUAACAUGAGGAUCACCCAUGUAAUCAGUGAUGCCCUUGGCAGCAUAAUCGAUACA |  |  | 0.178 | 0.14 |  |
| CAUACUUUAGUAUGUAAUGUGGACAGUGAUACCAGAUACGAAAGUAUCCCUUGGCAGCACAACAUGAGGAUCACCCAUGUAUUUU |  |  | 0.0194 |  |  |
| CGACGAUACCUGGAUACCAGCGACAUGAGGAUCACCCAUGUAUGUGGAUCAGCCAUGAUAUGCCCUUGGCAGCCACCAAAGUCGG | 0.0149 | 0.0519 |  |  |  |
| CGGUUUGUGAUGGAUACCAGCAGAGUGACUGUUUAUCCUGACAUGAGGAUCACCCAUGUGUGCCCUUGGCAGCUGUUGUGGGCUG | 0.0804 | 0.0808 |  |  |  |
| CGUGGUGGGACGGAUACCAGCCACCGCGGCAACGCAACAUGAGGAUCACCCAUGUUGGGUGGCCCUUGGCAGCUGUCCUGCGGCG |  |  | 0.0115 | 0.0134 |  |
| CUCUGAGUCCGAAAGGACUCAGAGGCGGAUACCAGCGAGGUCCAUCGCCCUUGGCAGCCGAACAUGAGGAUCACCCAUGUCGGUA |  |  | 0.0105 | 0.0145 |  |
| GAAUAUUACAUGAGGAUCACCCAUGUAGAUACCAGCCUUGAUUGUGGCCCUUGGCAGCUACGCCGUGAAUGCCUCAGUUGCUUAC | 0.0907 | 0.0315 |  |  |  |
| GAGCUGAUGUAGGGCGGAUAUCCGUGAGAUACCAGUACAGAAAUGUACCCUUGGCAGCUCUUCCUUACAUGAGGAUCACCCAUGU | 0.0194 | 0.0361 |  |  |  |
| GAUGAACUAUAUGAUACCAGACAACAUGAGGAUCACCCAUGUGUAAGUCGUCCUCUGCCUGUCCCUUGGCAGCGUAUAGUUUAUC | 0.0476 | 0.084 |  |  |  |
| GAUGAACUAUUUGAUACCAGACUACAUGAGGAUCACCCAUGUGCGCGUCGUCCUCUGCCAGUCCCUUGGCAGCAAAUAGUUUAUC | 0.101 | 0.127 |  |  |  |
| GCACCAGGUACGGAUACCAGCUGCCAGCGUUACAUGAGGAUCACCCAUGUGAUCUGAUAUAGCCCUUGGCAGCUGUACCUGGUGC |  |  | 0.11 | 0.865 |  |
| GCGAUACAUGAGGAUCACCCAUGUGCAGAUACCAGAGGUGCAUGCCUCCCUUGGCAGCUGCGACGCUCUGGCAUCUUGUGGGAUG |  |  | 0.0691 | 0.071 |  |
| GGCCGAUGGUGCGAUACCAGCUUGAGUGUACUGGCCAGGUACAUGAGGAUCACCCAUGUAAGCCCUUGGCAGCGCGUCAGAGGCC |  | 0.0358 |  |  |  |
| GGCUGUUGCGAUUUGAAGCGGCAGCGUGAUACCAGAUGUAAGAGCGUCCCUUGGCAGCACGUUUACAUGAGGAUCACCCAUGUCA |  |  | 0.106 | 0.06 |  |
| UAUAUAUAUAUGGAUACCAGCAGAGAAAACGUUUAUCCUAACAUGAGGAUCACCCAUGUAUGCCCUUGGCAGCUGUAUAUAUAUA | 0.0249 | 0.0324 |  |  |  |
| UAUCUUGCGGGCGCCCGCAAGGUUGCGGAUACCAGCGAGAUAAAUCGCCCUUGGCAGCCGAACAUGAGGAUCACCCAUGUCGGAC |  |  | 0.00999 | 0.0127 |  |
| UCAUGAGGAUCACCCAUGUGGCGUCUUGAUACCAGACGAGAAGUAGUCCCUUGGCAGCAAAUACAUGAGGAUCACCCAUGUAGGA | 0.0386 | 0.0637 |  |  |  |
| UCGCAUUGCUGCGAUACCAGACAUGAGGAUCACCCAUGUACCAAGAAAACGUACAUAAAUGUCCCUUGGCAGCGCAGCAAUGCGU | 0.443 | 1.11 |  |  |  |
| UGACAUUGCUCAGAUACCAGACAUGAGGAUCACCCAUGUACCAAGGUACCCGAAAGGAAUGUCCCUUGGCAGCUGAGCAAUGUCU | 0.00993 | 0.0215 |  |  |  |
| UGACAUUGCUCAGAUACCAGACAUGAGGAUCACCCAUGUGCCAAAACGUACUAAAUAAAUGUCCCUUGGCAGCUGAGCAAUGUCU | 0.0126 | 0.126 |  |  |  |
| UGAUCCUACAGAGAUACCAGUGCCACUAAAUAACUAAACACAUGAGGAUCACCCAUGUAACACCCUUGGCAGCUCAACUAAAGGG |  |  | 0.0274 | 0.0192 |  |
| UGGUACAUGAGGAUCACCCAUGUGCCGGAUACCAGAGAGCCGGCUCUCCCUUGGCAGCUGGCGCGACAUGAGGAUCACCCAUGUG | 0.0252 | 0.0384 |  |  |  |
| UGGUACAUGAGGAUCACCCAUGUUCCAGAUACCAGAUACCCGGUUAUCCCUUGGCAGCUGGUGGUACAUGAGGAUCACCCAUGUG | 0.0361 | 0.0867 |  |  |  |
| UUCUUUAAGUCGGCCGCCACUGAAACAUGAGGAUCACCCAUGUAAAUUUGGGAGUAGUUAUAUUACAGGACCGGGACUAUAGUAA |  |  |  |  | apparent Kd ([2]; no ligand): 0.0415 µM; apparent Kd ([2]; ligand present: tryptophan): 0.083 µM |
